# Source: ChEMBL document CHEMBL1821721, “Probing the difference between BH3 groove of Mcl-1 and Bcl-2 protein: Implications for dual inhibitors design” (Eur J Med Chem, 2011)
# Legend:
# [1] = target: Apoptosis regulator Bcl-2 (Homo sapiens, UniProt P10415); assay: Displacement of FAM-Bid peptide from human recombinant Bcl2 after 30 mins by competitive fluorescence polarization assay
# Method in brief: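 Bcl-2 (40 nM) preincubated with 10 nM FAM-Bid peptide (Kd 8 nM) in 100 mM potassium phosphate pH 7.5, bovine gamma globulin, 0.02% sodium azide. Serial compound dilutions added in 0.01% Triton X-100; polarization read after 30 min. Controls were protein plus peptide, and peptide alone. Ki derived from an equation developed for FP assays.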
# [2] = target: Induced myeloid leukemia cell differentiation protein Mcl-1 (Homo sapiens, UniProt Q07820); assay: Displacement of FAM-Bid peptide from human Mcl-1 after 30 mins by competitive fluorescence polarization assay
# Method in brief: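 Serial compound dilutions added with 0.01% Triton X-100; polarization read after 30 min. Controls were protein plus peptide, and peptide alone. Ki calculated with an FP-specific competitive binding equation.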
# [3] = test system: K562; assay: Cytotoxicity in human K562 cells overexpressing Mcl-1 after 48 hrs by MTT assay; type: functional, cell-based; conditions: K562, 48 h
# [4] = test system: MCF7; assay: Cytotoxicity in human MCF7 cells overexpressing Mcl-1after 48 hrs by MTT assay; type: functional, cell-based; conditions: MCF7, 48 h
# [5] = test system: HL-60; assay: Cytotoxicity in human HL60 cells overexpressing Bcl-2 after 48 hrs by MTT assay; type: functional, cell-based; conditions: HL-60, 48 h
# Sequence of Apoptosis regulator Bcl-2 (P10415 whole entry): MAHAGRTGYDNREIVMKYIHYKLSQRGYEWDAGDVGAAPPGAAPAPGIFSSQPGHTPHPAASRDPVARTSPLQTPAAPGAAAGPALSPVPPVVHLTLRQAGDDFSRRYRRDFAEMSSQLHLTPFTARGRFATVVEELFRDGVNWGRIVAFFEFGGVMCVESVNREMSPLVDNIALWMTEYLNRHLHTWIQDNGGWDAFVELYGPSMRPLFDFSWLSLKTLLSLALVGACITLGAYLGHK
# Sequence of Induced myeloid leukemia cell differentiation protein Mcl-1 (Q07820 whole entry): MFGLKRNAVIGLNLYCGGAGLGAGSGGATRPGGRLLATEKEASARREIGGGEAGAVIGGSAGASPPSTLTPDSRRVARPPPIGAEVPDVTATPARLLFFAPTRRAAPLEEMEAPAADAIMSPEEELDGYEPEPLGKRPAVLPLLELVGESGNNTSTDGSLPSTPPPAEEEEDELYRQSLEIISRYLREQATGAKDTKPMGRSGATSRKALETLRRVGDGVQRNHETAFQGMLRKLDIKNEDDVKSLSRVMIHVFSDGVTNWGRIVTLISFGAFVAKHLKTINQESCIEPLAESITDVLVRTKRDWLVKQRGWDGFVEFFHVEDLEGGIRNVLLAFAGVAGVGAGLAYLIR
SMILES,Ki [1],Ki [2],IC50 [3],IC50 [4],IC50 [5]
Cc1ccc(Oc2ccc3c4c(cccc24)C2=NC(=O)C(C#N)=C23)cc1,445 nM,174 nM,–,–,–
COc1ccc(Oc2ccc3c4c(cccc24)C2=NC(=O)C(C#N)=C23)cc1,304 nM,122 nM,4700 nM,5100 nM,1900 nM
Cc1cccc(Oc2ccc3c4c(cccc24)C2=NC(=O)C(C#N)=C23)c1,6030 nM,445 nM,–,–,–
COc1cccc(Oc2ccc3c4c(cccc24)C2=NC(=O)C(C#N)=C23)c1,16600 nM,375 nM,8300 nM,6400 nM,> 50000 nM
CCC(C)c1ccc(Oc2ccc3c4c(cccc24)C2=NC(=O)C(C#N)=C23)cc1 (stereo not drawn),–,–,50 nM,20 nM,40 nM
COc1ccccc1Oc1ccc2c3c(cccc13)C1=NC(=O)C(C#N)=C12,886 nM,149 nM,–,–,–
Cc1ccccc1Oc1ccc2c3c(cccc13)C1=NC(=O)C(C#N)=C12,1430 nM,213 nM,–,–,–
CC(C)c1ccc(Oc2ccc3c4c(cccc24)C2=NC(=O)C(C#N)=C23)cc1,232 nM,–,–,–,–
N#CC1=C2C(=NC1=O)c1cccc3c(Oc4ccc(-c5ccccc5)cc4)ccc2c13,308 nM,–,–,–,–
